This note sets out measurements from ChEMBL document CHEMBL1127081, “Synthesis of 2,4-disubstituted thiazoles and selenazoles as potential antifilarial and antitumor agents. 2. 2-Arylamido and 2-alkylamido derivatives of 2-amino-4-(isothiocyanatomethyl)thiazole and 2-amino-4-(isothiocyanatomethyl)selenazole” (J Med Chem, 1993).

The source made the active and inactive calls. The rule behind the calls is not given here.

The subject of assay [1] is L1210. As to the kind of experiment: Screen growth rate of L1210 leukemic cells in the presence of compound at 100 uM expressed as percent of control. It is filed as functional, Mus musculus. In outline:
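L1210 cells grown in static suspension at 38 °C in Fischer's medium with continuous 100 μM compound for 3 days. Growth rate = ratio of control to treated population doubling time, expressed as % of control; if growth slowed, the final rate over the 3-day period was used.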

The test system of assay [2] is L1210. Description: Compound was tested in vitro for antiproliferative activity against L1210 leukemic cells. It is filed as functional, cell-based. To be noted: Mus musculus. Summed up: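 Mouse L1210 leukemia cells grown in static suspension culture at 38 °C in Fischer's medium. Cells were exposed continuously to a range of concentrations for 3 days. Growth rate = control doubling time / treated doubling time, as % of control; the final rate was used if growth slowed. IC50 = concentration reducing growth rate to 50% of control.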

For the next assay, the system named is Acanthocheilonema viteae. Description: Antifilarial activity against adult worm of A. viteae in jirds at 100 mg/kg x 5 days administered subcutaneously; No activity. It counts as functional, organism-based. Set-up: dose 100 mg/kg.
The next assay has as its system Brugia pahangi. As to the kind of experiment: Compound tested for anti-filarial activity against adult worm of Brugia pahangi in jirds at 100 mg/kg x 5 days administered subcutaneously; No activity. It counts as functional, organism-based. Set-up: dose 100 mg/kg.
In assay [3] the target is GMP synthase [glutamine-hydrolyzing] (Mus musculus, UniProt Q3THK7). As to the kind of experiment: In vitro inhibitory activity against partially purified GMP synthetase in L1210 cells.
Assay [4] has as its system L1210. Description: Compound was tested in vitro for antiproliferative activity against L1210 leukemic cells; No significant inhibition. It is filed as functional, cell-based, Mus musculus.

Chain of GMP synthase [glutamine-hydrolyzing] (Q3THK7 whole entry): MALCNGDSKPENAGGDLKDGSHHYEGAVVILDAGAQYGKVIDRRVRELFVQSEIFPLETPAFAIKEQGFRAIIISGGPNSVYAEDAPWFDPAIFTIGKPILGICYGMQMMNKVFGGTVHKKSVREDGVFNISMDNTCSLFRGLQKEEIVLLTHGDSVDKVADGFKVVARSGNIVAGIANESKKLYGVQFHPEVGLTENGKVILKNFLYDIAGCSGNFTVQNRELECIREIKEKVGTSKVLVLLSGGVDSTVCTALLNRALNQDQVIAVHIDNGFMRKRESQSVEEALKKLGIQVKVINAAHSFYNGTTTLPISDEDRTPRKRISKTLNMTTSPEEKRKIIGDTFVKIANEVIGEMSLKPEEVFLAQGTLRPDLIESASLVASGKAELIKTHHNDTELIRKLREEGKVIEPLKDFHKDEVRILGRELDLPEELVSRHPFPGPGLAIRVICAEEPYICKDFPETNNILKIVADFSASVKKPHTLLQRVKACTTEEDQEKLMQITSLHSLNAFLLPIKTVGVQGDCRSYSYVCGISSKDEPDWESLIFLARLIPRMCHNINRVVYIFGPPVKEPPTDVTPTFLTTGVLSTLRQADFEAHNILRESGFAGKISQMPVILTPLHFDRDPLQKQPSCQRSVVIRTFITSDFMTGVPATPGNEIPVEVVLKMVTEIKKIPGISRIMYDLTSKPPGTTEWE

In the case of `CC(C)C(=O)Nc1nc(CN=C=S)cs1`, in the assay with L1210 [1], the GR stood at 0%. The half-inhibitory concentration (IC50) in the assay on L1210 [2] was determined as 8.2 µM. Also, the outcome with Acanthocheilonema viteae and in the assay on Brugia pahangi was inactive.

Turning to `O=C(Nc1nc(CN=C=S)cs1)c1ccccc1`, the results for the IC50 (in assay [3]; in the assay on L1210 [2]) were 0.35 µM and 0.2 µM, respectively. Also, the GR in the assay with L1210 [1] was 0%. For the same molecule, the outcome in the assay with Acanthocheilonema viteae and in the assay on Brugia pahangi was inactive.

On to `CC(C)(C)c1ccc(C(=O)Nc2nc(CN=C=S)cs2)cc1`, for which the GR with L1210 [1] was found to be 72%. In the assay on L1210 [2], this molecule returned an IC50 greater than 100 µM. Moreover, the result with Acanthocheilonema viteae and in the assay on Brugia pahangi was inactive.

Take `O=C(Nc1nc(CCl)cs1)c1ccccc1`: in the assay with L1210 [1], the GR amounted to 100%. Also, the IC50 entry in the assay with L1210 [4] was “Not Active”. Besides, the outcome in the assay on Acanthocheilonema viteae and with Brugia pahangi was inactive.

With `Cc1ccc(C(=O)Nc2nc(CN=C=S)cs2)cc1`, in the assay on L1210 [1], the GR worked out at 25%. In the assay with L1210 [2], this molecule registered an IC50 of 0.48 µM. The result in the assay with Acanthocheilonema viteae and with Brugia pahangi was inactive.

As to `CCC(=O)Nc1nc(CN=C=S)c[se]1`, the GR in the assay on L1210 [1] turned out to be 0%. The molecule also came in with an IC50 with L1210 [2] of 3.5 µM. Besides, the result in the assay on Acanthocheilonema viteae and with Brugia pahangi was inactive.

With `O=C(Nc1nc(CN=C=S)cs1)c1ccc(F)cc1`, the GR in the assay with L1210 [1] is reported as 0%. In the assay with L1210 [2], this molecule registered an IC50 of 1.1 µM. For the same molecule, the result in the assay on Acanthocheilonema viteae and in the assay on Brugia pahangi was inactive.

As to `CCC(=O)Nc1nc(CN=C=S)cs1`, in the assay with L1210 [1], the GR came out at 0%. Besides, 6.8 µM corresponded to half-maximal inhibition with L1210 [2] (IC50). For the same molecule, the outcome in the assay on Acanthocheilonema viteae and in the assay on Brugia pahangi was inactive.

For `CC(=O)Nc1nc(CN=C=S)cs1`, the GR in the assay with L1210 [1] is 1%. Besides, the IC50 in the assay on L1210 [2] stood at 5.2 µM. The outcome in the assay on Acanthocheilonema viteae and with Brugia pahangi was inactive.

Take `CC(C)(C)C(=O)Nc1nc(CN=C=S)c[se]1`: in the assay with L1210 [1], the GR is on record as 0%. The same molecule yielded an IC50 in the assay on L1210 [2] of 18 µM. In addition, the outcome in the assay with Acanthocheilonema viteae and with Brugia pahangi was inactive.

As to `COC(=O)Nc1nc(CN=C=S)cs1`, the result in the assay with Acanthocheilonema viteae and in the assay with Brugia pahangi was inactive.

In the case of `CC(=O)Nc1nc(CCl)c[se]1`, in the assay with L1210 [1], the GR stood at 65%. This molecule showed an IC50 in the assay with L1210 [2] greater than 100 µM. In addition, the result in the assay on Acanthocheilonema viteae and in the assay on Brugia pahangi was inactive.

Turning to `O=C(Nc1nc(CN=C=S)cs1)c1ccc(Cl)c(Cl)c1`, the GR with L1210 [1] is 0%. Besides, the IC50 in the assay with L1210 [2] stood at 0.82 µM. Also, the outcome in the assay with Acanthocheilonema viteae and with Brugia pahangi was inactive.

Take `Nc1nc(CN=C=S)c[se]1`: the GR with L1210 [1] amounted to 0%. In the assay on L1210 [2], this molecule registered an IC50 of 21 µM. Also, the result in the assay on Acanthocheilonema viteae and with Brugia pahangi was inactive.

For the molecule `Nc1nc(CN=C=S)cs1`, the GR in the assay with L1210 [1] is given as 0%. In the assay on L1210 [2], this molecule showed a concentration for half-maximal inhibition (IC50) of 26 µM. In addition, the result in the assay on Acanthocheilonema viteae and in the assay with Brugia pahangi was inactive.

With `CC(C)(C)C(=O)Nc1nc(CN=C=S)cs1`, the GR in the assay with L1210 [1] is 28%. In the assay on L1210 [2], the IC50 was determined as 4.3 µM. Also, the result in the assay with Acanthocheilonema viteae and with Brugia pahangi was inactive.

`CC(=O)Nc1nc(CCl)cs1`: the GR with L1210 [1] was 75%. In the assay on L1210 [2], this molecule returned an IC50 greater than 100 µM. The result with Acanthocheilonema viteae and in the assay on Brugia pahangi was inactive.

On to `O=C(Nc1nc(CN=C=S)cs1)c1ccc(Cl)cc1`, for which the GR in the assay with L1210 [1] is recorded as 0%. Also, the IC50 with L1210 [2] turned out to be 0.22 µM. Also, the outcome in the assay on Acanthocheilonema viteae and in the assay on Brugia pahangi was inactive.

In the case of `COc1ccc(C(=O)Nc2nc(CN=C=S)cs2)cc1`, the GR in the assay with L1210 [1] was determined as 0%. Half-maximal inhibition in the assay on L1210 [2] (IC50) required 0.44 µM. Moreover, the outcome in the assay on Acanthocheilonema viteae and in the assay on Brugia pahangi was inactive.

As to `O=C(Nc1nc(CCl)c[se]1)c1ccccc1`, the GR with L1210 [1] is 101%. Further, in the assay with L1210 [4], the IC50 entry was “Not Active”. Also, the outcome in the assay with Acanthocheilonema viteae and in the assay on Brugia pahangi was inactive.

For `O=C(Nc1nc(CN=C=S)cs1)c1ccc(C(F)(F)F)cc1`, in the assay on L1210 [1], the GR is 0%. Further, the midpoint of inhibition in the assay on L1210 [2], the IC50, lay at 0.5 µM. Moreover, the outcome in the assay on Acanthocheilonema viteae and in the assay on Brugia pahangi was inactive.

On to `O=C(Nc1nc(CN=C=S)cs1)C(F)(F)F`, for which the GR in the assay with L1210 [1] stood at 20%. Besides, the result in the assay with Acanthocheilonema viteae and in the assay on Brugia pahangi was inactive.

As for `O=C(Nc1nc(CN=C=S)c[se]1)c1ccccc1`, the GR with L1210 [1] was 13%. The molecule further yielded a 50% inhibitory concentration (IC50) in the assay with L1210 [2] of 0.9 µM. For the same molecule, the outcome in the assay with Acanthocheilonema viteae and with Brugia pahangi was inactive.

Take `CC(C)C(=O)Nc1nc(CN=C=S)c[se]1`: in the assay on L1210 [1], the GR worked out at 0%. Besides, in the assay with L1210 [2], the IC50 stood at 28 µM. For the same molecule, the result in the assay on Acanthocheilonema viteae and in the assay on Brugia pahangi was inactive.

For the molecule `CC(=O)Nc1nc(CN=C=S)c[se]1`, the GR with L1210 [1] was 14%. This molecule also came in with a 50% inhibitory concentration (IC50) with L1210 [2] of 30 µM. Moreover, the result in the assay on Acanthocheilonema viteae and in the assay on Brugia pahangi was inactive.
